Compounds with a hit are over-represented: about 4.2% of the library has one in this group of screens.
KCNQ1 block – inhibitors of human KCNQ1 channel, primary screen, cell-based, thallium flux, high-throughput | Potassium voltage-gated channel subfamily KQT member 1 (Homo sapiens), P51787 | B-score at 10 µM | 1.3% of 310,000 active | CHO-K1 KCNQ1, FluxOR thallium flux fluorescence; hits give high values;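 active = compounds whose thallium flux B-score, printed positive for inhibition, exceeds three library SD while starting fluorescence stays within three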;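 also: channel opened by potassium depolarization with thallium stimulus after 20 min compound exposure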
Target sequence (P51787 whole entry, looked up): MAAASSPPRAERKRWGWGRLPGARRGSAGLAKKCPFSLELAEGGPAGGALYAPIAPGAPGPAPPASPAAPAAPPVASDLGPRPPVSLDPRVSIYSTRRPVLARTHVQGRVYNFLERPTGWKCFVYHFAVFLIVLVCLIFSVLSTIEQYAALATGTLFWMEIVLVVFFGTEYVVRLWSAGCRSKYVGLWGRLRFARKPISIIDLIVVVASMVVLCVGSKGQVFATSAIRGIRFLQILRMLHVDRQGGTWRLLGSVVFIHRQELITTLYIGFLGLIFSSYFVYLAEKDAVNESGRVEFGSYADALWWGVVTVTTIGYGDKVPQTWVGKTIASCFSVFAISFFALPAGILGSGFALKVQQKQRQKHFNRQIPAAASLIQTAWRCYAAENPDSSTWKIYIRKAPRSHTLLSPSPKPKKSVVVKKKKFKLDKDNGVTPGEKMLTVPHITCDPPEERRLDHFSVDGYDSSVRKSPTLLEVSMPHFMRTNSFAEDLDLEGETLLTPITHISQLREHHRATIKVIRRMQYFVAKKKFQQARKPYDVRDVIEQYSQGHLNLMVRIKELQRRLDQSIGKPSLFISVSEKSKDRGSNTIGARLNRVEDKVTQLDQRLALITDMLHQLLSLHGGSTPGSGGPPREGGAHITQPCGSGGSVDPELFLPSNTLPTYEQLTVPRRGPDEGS
hERG protect – hERG rescue from dofetilide block, primary screen, cell-based, CHO-hERG, FluxOR thallium flux, dofetilide IC70. 0.51% of 310,000 active. dofetilide IC70 present. activation (rescue from dofetilide block), less the hit threshold, % at 10 µM. Voltage-gated inwardly rectifying potassium channel KCNH2 (Homo sapiens), Q12809;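 active = activation above the mean of controls blocked by dofetilide plus 5 SD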;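 also: thallium influx through hERG after potassium depolarization seen as dye fluorescence rise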
SUMO Mot1 rescue – yeast Mot1-301 growth rescue at high temperature, primary screen, SUMOylation pathway inhibitor project, S. cerevisiae, ATP luminescence, 38.5C. growth rescue, % at 18.8 µM. 1% of 320,000 active. S. cerevisiae Mot1-301 growth rescue; percent above DMSO median, 100 means doubled;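 active = every valid replicate shows activation above 250% relative to neutral control wells; inactive = the rest, any valid replicate at or below 250%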;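 also: OY570 slx delta 5 strain wells were the positive control but not used for scaling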
KCC2 mod – KCC2 cotransporter modulators, thallium flux, primary screen, cell-based, HEK293 KCC2, FluoZin-2 fluorescence, MLSMR | Solute carrier family 12 member 5 (Homo sapiens), Q9H2X9 | KCC2 cells, thallium flux FluoZin-2 fluorescence | B-score of Tl+ flux slope (higher = more flux/activation; lower = inhibition) at 10 µM | 2.2% of 190,000 active | AID 1456, 2008;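 active = thallium flux slope and its plate-corrected score both differing from the plate sample mean at a set confidence after two filtering rounds, in either direction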;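 also: slope of fluorescence scaled to starting intensity during 10 to 20 s after thallium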
AI-2 QS modul – Vibrio harveyi AI-2 quorum sensing modulators, primary screen, JMH597 strain, luminescence/OD600 ratio | Vibrio harveyi JMH597 AI-2 luminescence/OD600 ratio, 9 h; hits give low values; strain lacks LuxN and CqsS sensors; 0 = neutral-control median | activity change, % at 7.5 µM | 0.4% of 300,000 active | AID 2094, 2009; in the data active = activity change below about -75%, passing the limit was not always enough; inconclusive = no clear call, values can overlap the other calls;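 also: luminescence divided by OD600 gain over 9 h not by final OD600 alone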
KCNQ1 act – potentiators or activators of KCNQ1 channel, primary screen, cell-based, thallium flux, high-throughput. 0.35% of 310,000 active. Potassium voltage-gated channel subfamily KQT member 1 (Homo sapiens), P51787. B-score at 10 µM. CHO-K1 KCNQ1, thallium flux FluxOR fluorescence; hits give high values;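 active = fluorescence ratio B-score, a plate-corrected score, at least three library SD, with initial intensity B-score within 5 SD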
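Schedule – 37 °C overnight plating, 90-min dark dye load, 20-min compound pretreatment · System – stable KCNQ1 CHO-K1 line · Probe or stimulus – thallium- and potassium-containing depolarizing buffer · Measured by – kinetic FluxOR fluorescence, 10 s baseline plus 110 s post-stimulus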
KCC2 secondary – KCC2 modulators in sodium-free buffer, confirmation, cell-based, HEK293 KCC2, thallium flux, secondary assay. shares compounds with KCC2 mod. FluoZin2 fluorescence; hits give high values. normalised thallium flux (F/F0 slope) at 10 µM. 15% of 3,700 active. AID 1713, 2009;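 active = thallium flux slope above the same plate's solvent-only control mean plus 3 SD; inconclusive = the two replicate wells disagree; inactive = no significant difference from solvent-only control wells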
KCC2 bumet counter – thallium flux persisting under bumetanide in KCC2 cells, confirmation, counter-screen for KCC2 modulator project, cell-based, HEK293 KCC2, FluoZin2, secondary assay 3 | HEK293-KCC2 + bumetanide/ouabain; hits give high values | shares compounds with KCC2 mod | 49% of 3,700 active | AID 1714, 2009 | normalized thallium flux at 10 µM;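 active = thallium entry rate above the same plate's blocked-transporter control wells by more than 3 SD; inconclusive = the two repeat wells disagree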;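 also: raw slope of fluorescence over initial fluorescence between 10 and 20 s after thallium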
KCC2 secondary2 – KCC2 modulators without ouabain present, confirmation, cell-based, HEK293 KCC2, thallium flux, FluoZin2, secondary assay 2; 23% of 3,700 active; AID 1715, 2009; thallium flux FluoZin2 fluorescence; actives lie on both sides; F/F0 rise rate, 10–20 s post-thallium; shares compounds with KCC2 mod; normalized thallium flux at 10 µM;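 active = thallium flux slope more than 3 SD above or below the plate's solvent-only control mean, mostly below; inconclusive = the two repeat wells disagreed; inactive = no significant shift from solvent-only controls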;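 also: raw slope with 0.1% DMSO as baseline and bumetanide as block control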
HEK counter1 – thallium flux modulation in parental HEK cells, confirmation, counter-screen for KCC2 modulator project, cell-based, counterscreen 1 | 46% of 3,700 active | shares compounds with KCC2 mod | thallium flux rate (normalised fluorescence) at 10 µM | HEK293 parental cells, thallium flux FluoZin2, ouabain; baseline-ratio fluorescence slope, 10–20 s after thallium;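 active = thallium flux rate significantly above the same plate's solvent-only control wells, beyond their mean plus 3 SD; inconclusive = the two replicate wells gave conflicting results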
KCC2 retest ouab – KCC2 inhibitors and activators, ouabain retest, confirmation, HEK-KCC2 cells; raw Tl+ flux slope (below DMSO = inhibition, above = activation) at 10 µM; HEK293-KCC2, thallium flux FluoZin2 fluorescence; bidirectional: low = inhibitor, high = activator; shares compounds with KCC2 mod; 48% of 3,700 active;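 active = thallium flux slope beyond 3 SD from same-plate DMSO control mean in most replicates, usually higher, sometimes lower; inconclusive = repeat tests gave conflicting results; inactive = no significant difference from controls in most replicates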;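 also: slope of initial-normalized fluorescence between seconds 10 and 20 after thallium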
HEK293 Tl flux2 – native HEK Tl+ uptake effects, second counter-screen – HEK cells, counterscreen 2, counter-screen for KCC2 modulator project, confirmation. 33% of 3,700 active. shares compounds with KCC2 mod. HEK293 parental, thallium flux FluoZin-2 fluorescence slope. thallium flux slope at 10 µM;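 active = thallium flux slope above the same plate's solvent-control mean plus 3 SD in both duplicate wells; inconclusive = duplicate wells that disagreed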;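 also: run without ouabain in cells lacking the KCC2 cotransporter; slope of fluorescence scaled to its starting value between 10 and 20 s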
An asterisk follows results filed as active; i = inactive; u = inconclusive; x = not tested or not shown.

SMILES | KCNQ1 block | hERG protect | SUMO Mot1 rescue | KCC2 mod | AI-2 QS modul | KCNQ1 act | KCC2 secondary | KCC2 bumet counter | KCC2 secondary2 | HEK counter1 | KCC2 retest ouab | HEK293 Tl flux2
CCN1CCN(C(=O)c2ccc(CN(c3ccccc3)S(=O)(=O)c3ccccc3)cc2)CC1 | i | -11 | 14 | -0.54 | 11 | i | x | x | x | x | x | x
COc1ccc(NC(=S)/N=C(\N)Nc2nc(C)c3ccccc3n2)cc1 | i | -3 | -4 | -3.6* | 10 | i | 0.007 | 0.0049 | 0.026* | 0.0071 | 0.017* | 0.0098
Nc1nc(Nc2cccc(Cl)c2)n[nH]1 | i | -4 | -7 | -0.51 | 23 | i | x | x | x | x | x | x
O=C(NCCC1CCCCN1S(=O)(=O)c1ccc(F)cc1)C(=O)NCC1CCCO1 (configuration not stated) | i | -14 | -12 | x | 10 | i | x | x | x | x | x | x
COc1ccccc1CN1CCN(C(=O)c2cccc3ccccc23)CC1 | i | -15 | -5 | x | 19 | i | x | x | x | x | x | x
CCOC(=O)C1=NN(C(=O)c2ccc(OC)cc2)C(O)(c2ccc(Cl)cc2)C1 (configuration not stated) | i | 40* | -22 | 66* | 45 | 56* | u | 0.093* | 0.077* | 0.095* | 0.087* | 0.064*
N/C(Cc1cccs1)=N\OC(=O)COc1ccccc1Cl | i | -15 | -6 | x | 14 | i | 0.0082 | 0.0054 | 0.032 | u | 0.018 | 0.0093
O=C(Cn1cnc2c(nnn2Cc2ccccc2)c1=O)c1ccccc1 | i | -11 | 0 | -4.7* | 6 | i | 0.0059 | 0.0048 | 0.024* | u | 0.014* | 0.011
Cc1ccc(/C(O)=C/C(=O)C(=O)NC23CC4CC(CC(C4)C2)C3)cc1 | i | 8.5* | -9 | 86* | 7 | 15* | 0.01 | 0.075* | 0.038 | u | 0.055* | 0.02*
COC(=O)c1ccc2c(=O)n(CCN3CCOCC3)c(SCC(=O)NCc3ccccc3)nc2c1 | i | -9 | 5 | 0.94 | 43 | i | x | x | x | x | x | x
O=C(O)c1cccc(NC(=S)NC(=O)c2ccc(-c3ccccc3)cc2)c1 | i | -9 | 0 | -6.1* | 67 | i | u | 0.0053 | 0.022* | 0.0057* | 0.013* | u
COc1ccc(C)c(NC(=O)NCCc2cnc[nH]2)c1 | i | -4 | 30 | x | 2 | i | x | x | x | x | x | x
CCCCCOc1ccc(/C(C)=N/NC2=NCCN2)cc1 | i | -21 | 38 | x | 10 | i | x | x | x | x | x | x
O=C(CC1CC2CCC1C2)NC1CCCCCCC1 (configuration not stated) | i | -7 | 3 | x | 25 | i | x | x | x | x | x | x
C=C(C)COc1ccc(-c2[nH]ncc2-c2ccccc2)c(O)c1 | i | -13 | 21 | -4.4* | 35 | i | 0.011 | u | 0.035 | 0.0073 | 0.023 | 0.01
CC(NC(=O)c1ccc(OC2CCN(Cc3ccccn3)CC2)cc1)c1nccs1 (configuration not stated) | i | -5 | -13 | x | 10 | i | x | x | x | x | x | x
Cc1c(NS(=O)(=O)c2ccc3c(c2)OCCO3)cccc1-c1nc2cccnc2s1 | i | -9 | -15 | -1.3 | 16 | i | x | x | x | x | x | x
CC(C)CCN(C(=S)NC(=O)C1CCCCC1)c1c(N)n(Cc2ccccc2)c(=O)[nH]c1=O | i | -14 | 5 | -1.9 | 13 | i | x | x | x | x | x | x
CCOC(=O)c1c(-c2cccs2)csc1NC(=O)CCCC(=O)O | i | -5 | 20 | x | 40 | i | 0.016 | 0.006* | 0.027 | u | 0.015 | 0.0089
O=S(=O)(/N=C/c1c(O)ccc2ccccc12)c1cccs1 | i | -2 | 41 | 0.68 | 24 | i | x | x | x | x | x | x
Cc1ccc(/C=C/C(=O)C2C(=O)c3ccccc3C2=O)cc1 | i | 25* | -8 | x | 33 | 20* | 0.0059 | 0.067* | 0.063* | 0.092* | 0.072* | 0.054*
O=C(c1cccc(Cl)c1)N1CCN(Cc2ccc3c(c2)OCO3)CC1 | i | -7 | 8 | x | 18 | i | x | x | x | x | x | x
COC(=O)CC1C(=O)NCCN1C(=O)CSc1nc2ccccc2c(=O)n1CC(C)C (configuration not stated) | i | -5 | 0 | 22* | -7 | i | 0.0067 | 0.035* | 0.04* | 0.032* | 0.038* | 0.026*
NC(=NCCc1ccccc1)NS(=O)(=O)c1ccccc1F | i | -2 | -36 | x | 10 | i | x | x | x | x | x | x
Cc1ccc2cc(C)c3nnc(SCC(=O)Nc4nc5c(s4)CCCC5)n3c2c1C | i | -14 | 368 | x | 21 | i | x | x | x | x | x | x

Screening data from PubChem.
